Test results: ChEMBL document CHEMBL1667733, “Cytotoxic amide alkaloids from Piper boehmeriaefolium” (J Nat Prod, 2011)
Values after ≈ are worked out from the molar mass of the structure shown. Active and inactive are the calls of the source. The calls are words filed in the database; no cut-off is given here.

test system: HeLa; assay: Cytotoxicity against human HeLa cells after 72 hrs by MTT assay; assay type: functional, cell-based
Summary of the method: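 HeLa cells in log-phase growth, harvested with 0.01% trypsin, seeded at 3.0 × 10^3 cells/well and grown overnight at 37 °C in humidified 5% CO2. Six concentrations (100.00, 33.33, 11.11, 3.70, 1.23, 0.41 µg/mL) added in triplicate. After 72 h at 37 °C, MTT added for 3 h more, supernatant removed, DMSO added. Absorbance read at 550 nm against 690 nm reference. Doxorubicin positive control.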

Row | Structure (SMILES) | IC50 [µg/mL] | Activity
1 | O=C(/C=C/C=C/CC/C=C/c1ccc2c(c1)OCO2)N1CCCC1 | 13.7 (≈ 42.2 µM) | 
2 | O=C(/C=C/C=C\CC/C=C/c1ccc2c(c1)OCO2)N1CCCC1 | 7.42 (≈ 22.8 µM) | 
3 | COc1cccc2c1C(=O)c1c(O)c3c(c(O)c1C2=O)C[C@@](O)(C(=O)CO)C[C@@H]3O[C@H]1C[C@H](N)[C@H](O)[C@H](C)O1 [DOXORUBICIN] | 0.163 (≈ 0.3 µM) | 
4 | CCCCC/C=C/C=C/C=C/C(=O)N1CCCC1 |  | inactive
5 | O=C(/C=C/C=C/CCCC/C=C/c1ccc2c(c1)OCO2)N1CCCC1 | 11.6 (≈ 32.8 µM) | 
6 | O=C(/C=C/CCCC/C=C/c1ccc2c(c1)OCO2)N1CCCC1 [BRACHYAMIDE B] | 15 (≈ 45.7 µM) | 
7 | O=C(CC/C=C/CCCC/C=C/c1ccc2c(c1)OCO2)N1CCCC1 | 12.2 (≈ 34.3 µM) | 
8 | O=C(CCCCCC/C=C/c1ccc2c(c1)OCO2)N1CCCC1 | 17.9 (≈ 54.5 µM) | 
9 | COc1cc(CCC(=O)n2cccc2)cc(OC)c1OC |  | inactive
10 | CCCCC/C=C/C=C/C(=O)NCCc1ccc(O)c(OC)c1 |  | inactive
11 | COc1cc(CCC(=O)n2cccc2)cc(OC)c1O |  | inactive
12 | O=C(CCCCCCC/C=C/c1ccc2c(c1)OCO2)N1CCCC1 | 2.67 (≈ 7.77 µM) | 
13 | CCCCC/C=C/C=C/C(=O)NCC[S+](C)[O-] (stereo not drawn) |  | inactive
